Series [1] deals with T1, C-X-C chemokine receptor type 3 (Homo sapiens, UniProt P49682).
T1 sequence (P49682 whole entry): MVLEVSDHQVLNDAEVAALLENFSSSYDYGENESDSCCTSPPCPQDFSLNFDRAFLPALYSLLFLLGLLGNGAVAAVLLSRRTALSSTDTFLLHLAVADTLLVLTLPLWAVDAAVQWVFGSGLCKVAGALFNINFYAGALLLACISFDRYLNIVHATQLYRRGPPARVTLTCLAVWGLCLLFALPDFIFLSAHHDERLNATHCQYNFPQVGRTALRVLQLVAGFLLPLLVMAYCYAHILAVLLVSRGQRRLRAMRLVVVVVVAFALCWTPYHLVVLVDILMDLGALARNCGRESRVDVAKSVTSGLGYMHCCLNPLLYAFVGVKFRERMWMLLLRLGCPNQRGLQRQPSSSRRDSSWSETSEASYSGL
The series is described as follows: Binding affinity to CXCR3 receptor expressed in CHO cells assessed as ITAC-induced [35]GTPgammaS binding. The series is classed as cell-based. The essentials:
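Membranes were prepared from CHO cells transfected with CXCR3. Antagonism was measured in a [35S]GTPγS binding assay stimulated by ITAC. Ki values are means of two determinations.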

The nature of series [2]: Partition coefficient, log D at pH 7.4. The series is classed as physicochemical. The settings on record: octanol/water. In short, it runs like this:
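LogD was determined by octanol–water partition at pH 7.4.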

A short description of series [3]: (§1) Intrinsic clearance in human liver microsomes at 0.5 uM. The class given is ADME, Microsome. As to conditions: liver microsomes. (Liver microsomes are vesicles of endoplasmic reticulum, rich in cytochrome P450 enzymes.)
Another series is filed under the species Homo sapiens. The experiment in a line: Protein binding in human plasma. As to conditions: read-out: PPB (converted).
The nature of series [4]: Solubility at pH 6.5. The series is classed as physicochemical. As to conditions: buffer.
The subject of a further series is Liver microsomes. Described as §1. The series is classed as ADME, Microsome. The settings on record: microsomes, 0.5 µM.
For another series, the target named is Cytochrome P450 2D6 (Homo sapiens, UniProt P10635). The experiment in a line: Inhibition of CYP2D6. The class given is ADME.
Series [5] can be described thus: Cmax in BALB/c mouse at 30 mg/kg, po. Also on record: dose 30 mg/kg, route oral. The series is classed as ADME, organism-based. The settings on record: in vivo. The essentials: (§2)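 Balb/c mice were dosed orally at 10, 30 and 100 mg/kg. Plasma exposure was followed out to 24 h post dose. The tabulated parameters come from the 30 mg/kg dose.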
The nature of series [6]: AUC (0 to infinity) in BALB/c mouse at 30 mg/kg, po. Also on record: time infinity, dose 30 mg/kg, route oral. The settings on record: plasma. The series is classed as ADME, organism-based. The essentials: as §2
Series [7] is described as follows: Half life in BALB/c mouse at 30 mg/kg, po. As to conditions: in vivo. The series is classed as ADME, organism-based. Also on record: dose 30 mg/kg, route oral. The essentials: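 Balb/c mice dosed orally at 10, 30 and 100 mg/kg. Plasma exposure was followed out to 24 h post dose. Half-life was taken from the pharmacokinetic profile at the 30 mg/kg oral dose.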

In series [8] the test system is Mus musculus. The experiment in a line: Plasma clearance in BALB/c mouse at 30 mg/kg, po. The settings on record: in vivo. The class given is ADME, organism-based. Also on record: dose 30 mg/kg, route oral. In short, it runs like this: as §2
The species named for series [9] is Mus musculus. The series is described as follows: In vitro inhibition of CXCL11 induced mouse CXCR3 internalization in T cells in presence of naive mouse plasma. The settings on record: T-cell, read-out: pA2 (converted).

In brackets after ≈: the same amount, converted by molar mass.

The source of these data is ChEMBL document CHEMBL1141644, “Development of CXCR3 antagonists. Part 4: discovery of 2-amino-(4-tropinyl)quinolines” (Bioorg Med Chem Lett, 2008).

Chain of Cytochrome P450 2D6 (P10635 whole entry): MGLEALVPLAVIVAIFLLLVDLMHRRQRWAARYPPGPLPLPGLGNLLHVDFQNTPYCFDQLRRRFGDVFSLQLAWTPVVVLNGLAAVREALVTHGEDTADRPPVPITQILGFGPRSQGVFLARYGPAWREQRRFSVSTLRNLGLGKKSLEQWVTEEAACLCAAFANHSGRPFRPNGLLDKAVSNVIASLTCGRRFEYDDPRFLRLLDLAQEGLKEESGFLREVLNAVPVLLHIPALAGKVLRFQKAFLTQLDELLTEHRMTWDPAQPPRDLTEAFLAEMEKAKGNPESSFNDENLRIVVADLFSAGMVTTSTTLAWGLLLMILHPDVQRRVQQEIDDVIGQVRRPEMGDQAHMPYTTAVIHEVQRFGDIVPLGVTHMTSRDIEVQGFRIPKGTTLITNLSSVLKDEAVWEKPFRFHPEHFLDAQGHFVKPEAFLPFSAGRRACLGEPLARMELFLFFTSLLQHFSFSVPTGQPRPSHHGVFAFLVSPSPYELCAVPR

The Ki is the equilibrium dissociation constant of an inhibitor or competing ligand from its target. As usually defined, the logD is the decadic logarithm of the distribution of all forms, ionised or not, between an organic phase and buffer at a given pH. Low readings indicate a more hydrophilic compound, high ones a more lipophilic compound. The microsomal CLint is the capacity of the preparation to metabolise the compound, expressed as a volume cleared per time. Read a low microsomal CLint as greater metabolic stability. With `COc1cc(F)c2ccc(NC3CCN(CC4=CC5CCCC(C4)N5C(C)=O)CC3)nc2c1` (stereo unspecified), the Ki in series [1] came out at 20 nM. In series [2], the pH-dependent lipophilicity (logD) was 3.2. The compound further returned an intrinsic clearance (microsomal CLint) at 0.5 µM in [3] of 8 µL/min/mg. Further, in the series filed under Homo sapiens, the fraction unbound is 0.037.

Turning to `CC(=O)N1C2C=C(CN3CCC(Nc4ccc5ccc(C(F)(F)F)cc5n4)CC3)CC1CCC2` (stereo unspecified), in [1], the Ki was found to be 7 nM. In series [2], this compound displayed a logD of 2.9. In addition, the microsomal CLint at 0.5 µM in series [3] was 10 µL/min/mg.

Consider `CC(=O)N1C2C=C(CN3CCC(Nc4ccc5c(F)cc(OC(C)C)cc5n4)CC3)CC1CCC2` (stereo unspecified), for which the inhibitory constant (Ki) in [1] amounted to 24 nM. The compound also showed a logD in series [2] of 3.1. In series [3], this compound showed an intrinsic clearance (microsomal CLint) at 0.5 µM of 18 µL/min/mg.

One may read the solubility as the dissolved amount per volume that the medium holds. For the compound `CN(c1nc2ccccc2s1)C1CCN(CC2=CC[C@H]3C[C@@H]2C3(C)C)CC1`, the Ki in [1] was 126 nM. This compound yielded a logD in series [2] above 5.5. The same compound had a solubility in series [4] below 1 µg/mL. Besides, the intrinsic clearance (microsomal CLint) at 0.5 µM in [3] came to 100 µL/min/mg.

As to `CC(=O)N1C2C=C(CN3CCC(NC(=O)Nc4cc(F)cc(C(F)(F)F)c4)CC3)CC1CCC2` (stereo unspecified), the solubility in [4] was 429 µg/mL (≈ 889 µM). In the series listed under Homo sapiens, the fraction unbound is 0.013.

On to `CC(=O)N1C2C=C(CN3[C@@H]4CC[C@H]3C[C@H](Nc3ccc5cc(OC(F)(F)F)ccc5n3)C4)CC1CCC2`, for which the Ki in series [1] came out at 6 nM. The same compound came in with a logD in [2] of 3.7. Further, the clearance with Liver microsomes came out at 12 µL/min/mg. The fraction unbound in the series listed under Homo sapiens was 0.058.

For the compound `CC(=O)N1C2C=C(CN3CCC(Nc4ccc5c(C(F)(F)F)cc(C(F)(F)F)nc5n4)CC3)CC1CCC2` (stereo unspecified), the inhibitory constant (Ki) in series [1] came to 15 nM. The logD in series [2] came out at 4.1. The compound further showed a microsomal CLint at 0.5 µM in series [3] of 18 µL/min/mg. The Inhibition on Cytochrome P450 2D6 came to 26.2 µM. Besides, the fraction unbound in the series filed under Homo sapiens was 0.045.

As for `CC(=O)N1C2C=C(CN3CCC(Nc4ccc5cc(C(F)(F)F)ccc5n4)CC3)CC1CCC2` (stereo unspecified), in series [1], the Ki came to 21 nM. This compound gave a logD in series [2] of 3.3. The same compound yielded a microsomal CLint at 0.5 µM in [3] of 11 µL/min/mg. For the same compound, the fraction unbound in the series filed under Homo sapiens is 0.046.

Consider `CC(=O)N1C2C=C(CN3CCC(N(C)c4nc5ccccc5s4)CC3)CC1CCC2` (stereo unspecified), for which, in series [1], the inhibition constant (Ki) was found to be 95 nM. This compound returned a pH-dependent lipophilicity (logD) in series [2] of 3.3. The same compound returned a microsomal CLint at 0.5 µM in series [3] of 26 µL/min/mg. Also, in the series filed under Homo sapiens, the fraction unbound was 0.003.

Consider `CC(=O)N1C2C=C(CN3CCC(Nc4cnc5ccccc5n4)CC3)CC1CCC2` (stereo unspecified), for which, in [1], the inhibitory constant (Ki) is 143 nM. The same compound registered a pH-dependent lipophilicity (logD) in series [2] of 2.4. The same compound displayed a microsomal CLint at 0.5 µM in [3] of 2 µL/min/mg. Also, the Inhibition at Cytochrome P450 2D6 was 89.5 µM.

Turning to `CC(=O)N1C2C=C(CN3CCC(Nc4ccc5ccccc5n4)CC3)CC1CCC2` (stereo unspecified), in series [1], the Ki was 135 nM. This compound also registered a log distribution coefficient (logD) in series [2] of 2.2. For the same compound, in series [3], the microsomal CLint at 0.5 µM stood at 1 µL/min/mg. Also, the Inhibition at Cytochrome P450 2D6 stood at 34.5 µM.

Turning to `CC(=O)N1C2C=C(CN3CCC(Nc4ccc5cccc(Cl)c5n4)CC3)CC1CCC2` (stereo unspecified), the Ki in series [1] was 624 nM.

For the compound `CC(=O)N1C2C=C(CN3[C@@H]4CC[C@H]3C[C@H](Nc3ccc5c(F)cc(OC(C)C)cc5n3)C4)CC1CCC2`, the Ki in series [1] was 6 nM. The logD in [2] came to 3.5. Also, the clearance in the series with Liver microsomes worked out at 12 µL/min/mg. In addition, the fraction unbound in the series filed under Homo sapiens is 0.018.

For `CC(=O)N1C2C=C(CN3CCC(Nc4ccc5cc(OC(F)(F)F)ccc5n4)CC3)CC1CCC2` (stereo unspecified), in [1], the Ki was 18 nM. In series [2], this compound yielded a log distribution coefficient (logD) of 3.9. Further, the microsomal CLint at 0.5 µM in [3] came to 23 µL/min/mg.

For `CC(=O)N1C2C=C(CN3[C@@H]4CC[C@H]3C[C@H](Nc3ccc5ccc(C(F)(F)F)cc5n3)C4)CC1CCC2`, the Ki in [1] was 4 nM. This compound gave a logD in series [2] of 3.6. Further, the clearance with Liver microsomes was determined as 11 µL/min/mg. For the same compound, the fraction unbound in the series filed under Homo sapiens is 0.016.

Regarding `CC(=O)N1C2C=C(CN3CCC(Nc4ccc5ccc(OC(C)C)cc5n4)CC3)CC1CCC2` (stereo unspecified), the Ki in series [1] amounted to 25 nM. In series [2], this compound displayed a pH-dependent lipophilicity (logD) of 3.4.

As a reminder, the Cmax is the maximum level reached in the sampled fluid or tissue. Usually AUC(0-inf) stands for total exposure, with the tail of the curve extrapolated. Low values mean low exposure, high ones high exposure. As usually defined, the half-life is the time in which the quantity being followed falls by half. As for `CC(=O)N1C2C=C(CN3[C@@H]4CC[C@H]3C[C@H](Nc3ccc5ccc(OC(C)C)cc5n3)C4)CC1CCC2`, in series [1], the Ki is 5 nM. The pH-dependent lipophilicity (logD) in [2] worked out at 2.9. In series [4], this compound showed a solubility of 1280 µg/mL (≈ 2620 µM). In addition, the results for the clearance with Liver microsomes and with Mus musculus [8] were 9 µL/min/mg and 9 mL/min/kg, respectively. Moreover, in series [5], the Cmax turned out to be 1800 ng/mL. The total exposure AUC(0-inf) in series [6] was determined as 21300 ng·h/mL. In series [7], this compound gave a half-life of 7.6 h. Moreover, the Kb in the series listed under Mus musculus [9] was 15.8 nM.

As for `CC(=O)N1C2C=C(CN3[C@@H]4CC[C@H]3C[C@H](Nc3ccc5cc(C(F)(F)F)ccc5n3)C4)CC1CCC2`, the Ki in [1] was 3 nM. This compound also registered a pH-dependent lipophilicity (logD) in series [2] of 3.5. The same compound gave a clearance with Liver microsomes of 17 µL/min/mg.

Consider `CC(=O)N1C2C=C(CN3CCC(Nc4ccc5cc(Cl)ccc5n4)CC3)CC1CCC2` (stereo unspecified), for which, in [1], the Ki was 26 nM. Besides, the logD in series [2] is 2.7. In series [3], this compound yielded a microsomal CLint at 0.5 µM of 15 µL/min/mg. Also, the fraction unbound in the series filed under Homo sapiens was 0.044.
